Experiments:
TGF-beta receptor type-1 = molecular target: T1, TGF-beta receptor type-1 (Homo sapiens, UniProt P36897); assay: Inhibition of human recombinant GST-fused ALK5 expressed in insect Sf9 cells using casein as substrate by radiometric kinase assay
T1 sequence (P36897 whole entry): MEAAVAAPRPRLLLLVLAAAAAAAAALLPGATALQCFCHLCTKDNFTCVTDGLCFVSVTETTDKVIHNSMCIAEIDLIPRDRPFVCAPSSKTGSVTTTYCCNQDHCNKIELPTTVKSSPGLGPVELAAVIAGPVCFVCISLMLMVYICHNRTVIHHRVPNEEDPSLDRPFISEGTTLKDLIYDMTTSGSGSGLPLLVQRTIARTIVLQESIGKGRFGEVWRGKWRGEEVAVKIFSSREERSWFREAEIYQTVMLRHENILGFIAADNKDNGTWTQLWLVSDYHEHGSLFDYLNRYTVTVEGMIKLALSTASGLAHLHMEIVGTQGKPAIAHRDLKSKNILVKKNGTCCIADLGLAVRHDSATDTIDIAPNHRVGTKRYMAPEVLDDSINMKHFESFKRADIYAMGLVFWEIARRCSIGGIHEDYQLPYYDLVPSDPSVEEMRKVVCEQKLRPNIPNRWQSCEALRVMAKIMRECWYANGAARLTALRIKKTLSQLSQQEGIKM

[1] = molecular target: Mitogen-activated protein kinase 14 (Homo sapiens, UniProt Q16539); assay: Inhibition of human recombinant p38alpha expressed in Escherichia coli using ATF2 as substrate by radiometric kinase assay
Homo sapiens = species: Homo sapiens; assay: Selectivity index, ratio of IC50 for human recombinant p38alpha to IC50 for human recombinant ALK5
Summary of the method: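 Ratio of IC50 values from two radiometric (33P) protein kinase assays run by a contract lab. ALK5 assay: human recombinant GST-fusion kinase domain expressed in Sf9 cells via baculovirus, with casein as substrate. p38α assay: untagged human recombinant enzyme expressed in E. coli and Ni-agarose purified, with ATF2 as substrate, tested up to 1 μM. Index = IC50 p38α / IC50 ALK5.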

[2] = Chemical stability of compound; type: physicochemical

Sequence of Mitogen-activated protein kinase 14 (Q16539 whole entry): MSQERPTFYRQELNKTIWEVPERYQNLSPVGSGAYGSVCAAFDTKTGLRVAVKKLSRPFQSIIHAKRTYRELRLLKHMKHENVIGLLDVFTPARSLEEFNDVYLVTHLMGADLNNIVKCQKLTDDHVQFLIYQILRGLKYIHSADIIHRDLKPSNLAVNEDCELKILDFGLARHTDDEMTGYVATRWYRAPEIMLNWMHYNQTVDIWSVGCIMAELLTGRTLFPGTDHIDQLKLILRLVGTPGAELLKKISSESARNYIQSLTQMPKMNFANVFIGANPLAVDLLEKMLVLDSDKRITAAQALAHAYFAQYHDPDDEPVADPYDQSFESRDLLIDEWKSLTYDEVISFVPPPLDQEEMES

| Structure (SMILES) | IC50 (TGF-beta receptor type-1) | IC50 [1] | Ratio IC50 (Homo sapiens) | Stability [2] |
| --- | --- | --- | --- | --- |
| Cc1cccc(-c2nn(CCC(=O)Nc3ccccc3)cc2-c2ccc3nccnc3c2)n1 | 82 nM | > 1000 nM | > 12 |  |
| Cc1cccc(-c2nn(CC(=O)Nc3ccccc3)cc2-c2ccc3nccnc3c2)n1 | 38 nM | > 1000 nM | > 26 |  |
| Cc1cccc(-c2c(-c3ccc4nccnc4c3)cnn2CC(=O)Nc2ccccc2)n1 | 143 nM | > 1000 nM | > 7 |  |
| Cc1cccc(-c2c(-c3ccc4nc(C)c(C)nc4c3)cnn2CC(=O)Nc2ccccc2)n1 | > 1000 nM | > 1000 nM |  |  |
| Cc1cccc(-c2nn(CC(=O)Nc3cccc(C(N)=O)c3)cc2-c2ccc3nccnc3c2)n1 | 48 nM | > 1000 nM | > 21 |  |
| Cc1cccc(-c2[nH]c(Cc3cccc(C(N)=O)c3)nc2-c2ccc3nccnc3c2)n1 |  |  | 28 |  |
| Cc1cccc(-c2c(-c3ccc4nccnc4c3)cnn2CC(=O)Nc2cccc(C#N)c2)n1 | 737 nM | > 1000 nM | > 1 |  |
| Cc1cccc(-c2nn(CC(=S)Nc3ccccc3)cc2-c2ccc3nccnc3c2)n1 | 13 nM | > 1000 nM | > 77 | Stable |

The remaining lines, values ahead:

| IC50 (TGF-beta receptor type-1) | IC50 [1] | Ratio IC50 (Homo sapiens) | Stability [2] | Structure (SMILES) |
| --- | --- | --- | --- | --- |
| > 1000 nM | > 1000 nM |  |  | Cc1cccc(-c2nn(CC(=O)Nc3cccc(C(N)=O)c3)cc2-c2ccc3nc(C)c(C)nc3c2)n1 |
| > 1000 nM | > 1000 nM |  |  | Cc1cccc(-c2nn(CC(=S)Nc3cccc(C#N)c3)cc2-c2ccc3nc(C)c(C)nc3c2)n1 |
| > 1000 nM | > 1000 nM |  |  | Cc1cccc(-c2nn(CC(=S)Nc3ccccc3)cc2-c2ccc3nc(C)c(C)nc3c2)n1 |
| > 1000 nM | > 1000 nM |  |  | Cc1cccc(-c2nn(CC(=O)Nc3cccc(C#N)c3)cc2-c2ccc3nc(C)c(C)nc3c2)n1 |
| > 1000 nM | > 1000 nM |  |  | Cc1cccc(-c2nn(CCC(=O)Nc3cccc(C#N)c3)cc2-c2ccc3nc(C)c(C)nc3c2)n1 |
| > 1000 nM | > 1000 nM |  |  | Cc1cccc(-c2c(-c3ccc4nc(C)c(C)nc4c3)cnn2CC(=O)Nc2cccc(C#N)c2)n1 |
| > 1000 nM | > 1000 nM |  |  | Cc1cccc(-c2nn(CC(=O)Nc3ccccc3)cc2-c2ccc3nc(C)c(C)nc3c2)n1 |
| 26 nM | > 1000 nM | > 38 |  | Cc1cccc(-c2nn(CC(=S)Nc3cccc(C#N)c3)cc2-c2ccc3nccnc3c2)n1 |
| 153 nM | > 1000 nM | > 7 |  | Cc1cccc(-c2nn(CC(=O)Nc3cccc(C#N)c3)cc2-c2ccc3nccnc3c2)n1 |

From ChEMBL document CHEMBL1821641, “Synthesis and biological evaluation of 1-substituted-3(5)-(6-methylpyridin-2-yl)-4-(quinoxalin-6-yl)pyrazoles as transforming growth factor-β type 1 receptor kinase inhibitors” (Eur J Med Chem, 2011)
